Data published in ChEMBL document CHEMBL4393701, “Appendix A. dithioloquinolinethiones as new potential multitargeted antibacterial and antifungal agents: Synthesis, biological evaluation and molecular docking studies” (2019).
Values after ≈ are worked out from the molar mass of the structure shown.

Assays:
Penicillium cyclopium [1] = experiment: Antifungal activity against Penicillium verrucosum var. cyclopium food isolate after 72 hrs by microdilution technique; type: functional
Procedure, shortened: (§1)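 Spores were washed off malt agar with 0.85% saline containing 0.1% Tween 80 and adjusted to about 1.0×10^5 per well. Compounds in 5% DMSO were serially diluted (0.001-1.0 mg/ml) in malt broth with inoculum. Plates were shaken at 160 rpm for 72 h at 28 °C. MIC is the lowest concentration without visible growth under a binocular microscope. Three independent experiments in duplicate.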

Aspergillus versicolor [2] = experiment: Antifungal activity against Aspergillus versicolor ATCC 11730 after 72 hrs by microdilution method; type: functional; conditions: ATCC 11730, 72 h; procedure, shortened: as §1
Salmonella typhimurium [3] = experiment: Bactericidal activity against Salmonella typhimurium ATCC 13311 incubated for 24 hrs followed by re-plating on tryptic soy broth; type: functional, Salmonella enterica subsp. enterica serovar Typhimurium; conditions: Salmonella enterica, ATCC 13311, 24 h
Procedure, shortened: (§2)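 Bacteria were grown in tryptic soy broth, 1.0×10^4 CFU per well, with compounds in 5% DMSO at 0.001-1.0 mg/ml for 24 h at 37 °C. Then 10 µL was subcultured into fresh TSB. MBC is the lowest concentration showing no growth after subculture, taken as 99.5% kill of the original inoculum. Duplicates, repeated three times.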

Aspergillus niger [4] = experiment: Antifungal activity against Aspergillus niger ATCC 6275 after 72 hrs by microdilution technique; type: functional; conditions: ATCC 6275, 72 h; procedure, shortened: as §1
Pseudomonas aeruginosa [5] = experiment: Antibacterial activity against Pseudomonas aeruginosa ATCC 27853 after 24 hrs by iodonitrotetrazolium chloride dye based microdilution method; type: functional; conditions: ATCC 27853, 24 h
Procedure, shortened: (§3)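 Fresh overnight cultures adjusted spectrophotometrically to 1×10^5 CFU/mL, giving 1.0×10^4 CFU per well in tryptic soy broth. Compounds were dissolved in 5% DMSO and tested at 0.001-1.0 mg/ml by serial dilution; 5% DMSO was the negative control. After 24 h at 37 °C, 0.2 mg/mL INT solution was added for 30 min at 37 °C and OD read at 655 nm. MIC is the lowest concentration giving significant growth inhibition versus the positive control. Duplicates, repeated three times.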

Trichoderma viride [6] = experiment: Antifungal activity against Trichoderma viride IAM 5061 after 72 hrs by microdilution technique; type: functional; conditions: IAM 5061, 72 h; procedure, shortened: as §1
Penicillium ochrochloron [7] = experiment: Fungicidal activity against Penicillium ochrochloron ATCC 9112 incubated for 72 hrs followed by sub-culturing on broth malt medium and measured after 72 hrs; type: functional; conditions: ATCC 9112, 72 h
Procedure, shortened: (§4)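 After 72 h exposure in malt broth, 2 µL from test wells was subcultured into wells holding 100 µL broth and incubated a further 72 h at 28 °C. MFC is the lowest concentration with no visible growth, taken as 99.5% kill of the original inoculum. Three independent experiments in duplicate.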

Penicillium ochrochloron [8] = experiment: Antifungal activity against Penicillium ochrochloron ATCC 9112 after 72 hrs by microdilution technique; type: functional; conditions: ATCC 9112, 72 h; procedure, shortened: as §1
Enterobacter cloacae [9] = experiment: Antibacterial activity against Enterobacter cloacae clinical isolate after 24 hrs by iodonitrotetrazolium chloride dye based microdilution method; type: functional; procedure, shortened: as §3
Pseudomonas aeruginosa [10] = experiment: Bactericidal activity against Pseudomonas aeruginosa ATCC 27853 incubated for 24 hrs followed by re-plating on tryptic soy broth; type: functional; conditions: ATCC 27853, 24 h; procedure, shortened: as §2
Aspergillus fumigatus [11] = experiment: Fungicidal activity against Aspergillus fumigatus ATCC 1022 incubated for 72 hrs followed by sub-culturing on broth malt medium and measured after 72 hrs; type: functional; conditions: ATCC 1022, 72 h; procedure, shortened: as §4
Enterobacter cloacae [12] = experiment: Bactericidal activity against Enterobacter cloacae incubated for 24 hrs followed by re-plating on tryptic soy broth; type: functional; procedure, shortened: as §2
Listeria monocytogenes [13] = experiment: Antibacterial activity against Listeria monocytogenes NCTC 7973 after 24 hrs by iodonitrotetrazolium chloride dye based microdilution method; type: functional; conditions: NCTC 7973, 24 h; procedure, shortened: as §3
Escherichia coli [14] = experiment: Antibacterial activity against Escherichia coli ATCC 35210 after 24 hrs by iodonitrotetrazolium chloride dye based microdilution method; type: functional; conditions: ATCC 35210, 24 h; procedure, shortened: as §3
[15] = Antifungal activity against Penicillium funiculosum ATCC 36839 after 72 hrs by microdilution technique; type: functional; conditions: Talaromyces pinophilus, ATCC 36839, 72 h; procedure, shortened: as §1
Aspergillus niger [16] = experiment: Fungicidal activity against Aspergillus niger ATCC 6275 incubated for 72 hrs followed by sub-culturing on broth malt medium and measured after 72 hrs; type: functional; conditions: ATCC 6275, 72 h; procedure, shortened: as §4
Staphylococcus aureus [17] = experiment: Antibacterial activity against Staphylococcus aureus ATCC 6538 after 24 hrs by iodonitrotetrazolium chloride dye based microdilution method; type: functional; conditions: ATCC 6538, 24 h; procedure, shortened: as §3
[18] = Fungicidal activity against Penicillium funiculosum ATCC 36839 incubated for 72 hrs followed by sub-culturing on broth malt medium and measured after 72 hrs; type: functional; conditions: Talaromyces pinophilus, ATCC 36839, 72 h; procedure, shortened: as §4
Aspergillus fumigatus [19] = experiment: Antifungal activity against Aspergillus fumigatus ATCC 1022 after 72 hrs by microdilution technique; type: functional; conditions: ATCC 1022, 72 h; procedure, shortened: as §1
Listeria monocytogenes [20] = experiment: Bactericidal activity against Listeria monocytogenes NCTC 7973 incubated for 24 hrs followed by re-plating on tryptic soy broth; type: functional; conditions: NCTC 7973, 24 h; procedure, shortened: as §2
Bacillus cereus [21] = experiment: Bactericidal activity against Bacillus cereus clinical isolate incubated for 24 hrs followed by re-plating on tryptic soy broth; type: functional; procedure, shortened: as §2
Bacillus cereus [22] = experiment: Antibacterial activity against Bacillus cereus clinical isolate after 24 hrs by iodonitrotetrazolium chloride dye based microdilution assay; type: functional; procedure, shortened: as §3
Aspergillus versicolor [23] = experiment: Fungicidal activity against Aspergillus versicolor ATCC 11730 incubated for 72 hrs followed by sub-culturing on broth malt medium and measured after 72 hrs; type: functional; conditions: ATCC 11730, 72 h; procedure, shortened: as §4
Aspergillus ochraceus [24] = experiment: Antifungal activity against Aspergillus ochraceus ATCC 12066 after 72 hrs by microdilution technique; type: functional; conditions: ATCC 12066, 72 h; procedure, shortened: as §1
Trichoderma viride [25] = experiment: Fungicidal activity against Trichoderma viride IAM 5061 incubated for 72 hrs followed by sub-culturing on broth malt medium and measured after 72 hrs; type: functional; conditions: IAM 5061, 72 h; procedure, shortened: as §4
Salmonella typhimurium [26] = experiment: Antibacterial activity against Salmonella typhimurium ATCC 13311 after 24 hrs by iodonitrotetrazolium chloride dye based microdilution method; type: functional, Salmonella enterica subsp. enterica serovar Typhimurium; conditions: Salmonella enterica, ATCC 13311, 24 h; procedure, shortened: as §3
Micrococcus flavus [27] = experiment: Bactericidal activity against Micrococcus flavus ATCC 10240 incubated for 24 hrs followed by re-plating on tryptic soy broth; type: functional; conditions: ATCC 10240, 24 h; procedure, shortened: as §2
Aspergillus ochraceus [28] = experiment: Fungicidal activity against Aspergillus ochraceus ATCC 12066 incubated for 72 hrs followed by sub-culturing on broth malt medium and measured after 72 hrs; type: functional; conditions: ATCC 12066, 72 h; procedure, shortened: as §4
Staphylococcus aureus [29] = experiment: Bactericidal activity against Staphylococcus aureus ATCC 6538 incubated for 24 hrs followed by re-plating on tryptic soy broth; type: functional; conditions: ATCC 6538, 24 h; procedure, shortened: as §2
Micrococcus flavus [30] = experiment: Antibacterial activity against Micrococcus flavus ATCC 10240 after 24 hrs by iodonitrotetrazolium chloride dye based microdilution method; type: functional; conditions: ATCC 10240, 24 h; procedure, shortened: as §3
Escherichia coli [31] = experiment: Bactericidal activity against Escherichia coli ATCC 35210 incubated for 24 hrs followed by re-plating on tryptic soy broth; type: functional; conditions: ATCC 35210, 24 h; procedure, shortened: as §2
Penicillium cyclopium [32] = experiment: Fungicidal activity against Penicillium verrucosum var. cyclopium food isolate incubated for 72 hrs followed by sub-culturing on broth malt medium and measured after 72 hrs; type: functional; procedure, shortened: as §4

SMILES	MIC (Penicillium cyclopium [1]) [×10⁻² mM]	MIC (Aspergillus versicolor [2]) [×10⁻² mM]	MBC (Salmonella typhimurium [3]) [µM]	MIC (Aspergillus niger [4]) [×10⁻² mM]	MIC (Pseudomonas aeruginosa [5]) [µM]	MIC (Trichoderma viride [6]) [×10⁻² mM]	MFC (Penicillium ochrochloron [7]) [×10⁻² mM]	MIC (Penicillium ochrochloron [8]) [×10⁻² mM]	MIC (Enterobacter cloacae [9]) [µM]	MBC (Pseudomonas aeruginosa [10]) [µM]	MFC (Aspergillus fumigatus [11]) [×10⁻² mM]	MIC [15] [×10⁻² mM]	MFC (Aspergillus niger [16]) [×10⁻² mM]	MFC [18] [×10⁻² mM]	MIC (Aspergillus fumigatus [19]) [×10⁻² mM]	MFC (Aspergillus versicolor [23]) [×10⁻² mM]	MIC (Aspergillus ochraceus [24]) [×10⁻² mM]	MFC (Trichoderma viride [25]) [×10⁻² mM]	MFC (Aspergillus ochraceus [28]) [×10⁻² mM]	MFC (Penicillium cyclopium [32]) [×10⁻² mM]	further results
CC1(C)c2ssc(=S)c2-c2ccccc2N1C(=O)CSC1=NCCS1	3.53	3.53	141 (≈ 60 µg/mL)	3.53	70.7 (≈ 30 µg/mL)	1.88	7.06	3.53	70.7 (≈ 30 µg/mL)	141 (≈ 60 µg/mL)	7.06	3.53	7.06	7.06	3.53	7.06	1.88	3.53	3.53	7.06	MBC (Enterobacter cloacae [12]): 141 µM (≈ 59.9 µg/mL); MIC (Listeria monocytogenes [13]): 106 µM (≈ 45 µg/mL); MIC (Escherichia coli [14]): 106 µM (≈ 45 µg/mL); MIC (Staphylococcus aureus [17]): 106 µM (≈ 45 µg/mL); MBC (Listeria monocytogenes [20]): 141 µM (≈ 59.9 µg/mL); MBC (Bacillus cereus [21]): 141 µM (≈ 59.9 µg/mL); MIC (Bacillus cereus [22]): 106 µM (≈ 45 µg/mL); MIC (Salmonella typhimurium [26]): 106 µM (≈ 45 µg/mL); MBC (Micrococcus flavus [27]): 141 µM (≈ 59.9 µg/mL); MBC (Staphylococcus aureus [29]): 141 µM (≈ 59.9 µg/mL); MIC (Micrococcus flavus [30]): 106 µM (≈ 45 µg/mL); MBC (Escherichia coli [31]): 141 µM (≈ 59.9 µg/mL)
COc1cc2c3c(c1)-c1c(ssc1=S)C(C)(C)N3C(=O)/C2=C1\SC(=S)NC1=O	25.8	12.9	129 (≈ 60 µg/mL)	25.8	129 (≈ 60 µg/mL)	1.72	6.46	3.23	64.6 (≈ 30 µg/mL)	258 (≈ 120 µg/mL)	51.6	12.9	51.6	25.8	25.8	25.8	1.72	3.23	3.23	51.6	MBC (Enterobacter cloacae [12]): 129 µM (≈ 59.9 µg/mL); MIC (Listeria monocytogenes [13]): 258 µM (≈ 120 µg/mL); MIC (Escherichia coli [14]): 96.9 µM (≈ 45 µg/mL); MIC (Staphylococcus aureus [17]): 64.6 µM (≈ 30 µg/mL); MBC (Listeria monocytogenes [20]): 517 µM (≈ 240 µg/mL); MBC (Bacillus cereus [21]): 129 µM (≈ 59.9 µg/mL); MIC (Bacillus cereus [22]): 64.6 µM (≈ 30 µg/mL); MIC (Salmonella typhimurium [26]): 64.6 µM (≈ 30 µg/mL); MBC (Micrococcus flavus [27]): 129 µM (≈ 59.9 µg/mL); MBC (Staphylococcus aureus [29]): 129 µM (≈ 59.9 µg/mL); MIC (Micrococcus flavus [30]): 96.9 µM (≈ 45 µg/mL); MBC (Escherichia coli [31]): 129 µM (≈ 59.9 µg/mL)
c1ccc(-c2ccc(C(c3ccccc3)n3ccnc3)cc2)cc1 (stereo not given) [BIFONAZOLE]	48	48	–	48	–	64	80	64	–	–	64	48	64	64	48	64	48	80	80	64	–
